Tests used:
[1] = test system: Pectobacterium carotovorum; test: Antibacterial activity against Erwinia carotovora subsp. carotovora ICMP 5702 after 24 to 48 hrs by soft agar procedure; format: functional, Pectobacterium carotovorum subsp. carotovorum
How it was run: (§1)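 Tolaasin stock solutions in distilled water were serially diluted 1:1 and applied as drops onto soft-agar lawns of the test organism. The endpoint recorded was the last dilution that still inhibited growth in the area where the drop was applied.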

[2] = test system: Rhodotorula mucilaginosa; test: Antifungal activity against Rhodotorula pilimanae ATCC 26423 after 24 to 48 hrs by soft agar procedure; format: functional; how it was run: as §1
[3] = test system: Escherichia coli; test: Antibacterial activity against Escherichia coli K-12 ITM103 after 24 to 48 hrs by soft agar procedure; format: functional; how it was run: as §1
[4] = test system: Rhizoctonia solani; test: Antifungal activity against Rhizoctonia solani 1583 after 24 to 48 hrs by soft agar procedure; format: functional; how it was run: as §1
[5] = test system: Rhodococcus fascians; test: Antibacterial activity against Rhodococcus fascians NCPPB3067 after 24 to 48 hrs by soft agar procedure; format: functional, Rhodococcoides fascians; how it was run: as §1
[6] = test system: Priestia megaterium; test: Antibacterial activity against Bacillus megaterium ITM 100 after 24 to 48 hrs by soft agar procedure; format: functional; how it was run: as §1

Row | SMILES | MIC [1] [µg] | MIC [2] [µg] | MIC [3] [µg] | MIC [4] [µg] | MIC [5] [µg] | MIC [6] [µg]
1 | C/C=C(\NC(=O)[C@H](NC(=O)[C@H](CC(C)C)NC(=O)[C@@H](CCC(N)=O)NC(=O)[C@@H](NC(=O)[C@H](NC(=O)[C@@H](CC(C)C)NC(=O)[C@@H](CO)NC(=O)[C@H](NC(=O)[C@H](CC(C)C)NC(=O)[C@H](CO)NC(=O)[C@H]1CCCN1C(=O)/C(=C/C)NC(=O)CCCC(=O)O)C(C)C)C(C)C)C(C)C)C(C)C)C(=O)N[C@H]1C(=O)N[C@@H]([C@@H](C)CC)C(=O)N[C@@H](CCO)C(=O)N[C@H](CCN)C(=O)N[C@@H](CCCCN)C(=O)O[C@@H]1C [TOLAASIN A] | >5.12 | 5.12 | >5.12 | 1.28 | 1.28 | 1.28
2 | C/C=C(\NC(=O)[C@H](NC(=O)[C@H](CC(C)C)NC(=O)[C@@H](CCC(N)=O)NC(=O)[C@@H](NC(=O)[C@H](NC(=O)[C@@H](CC(C)C)NC(=O)[C@@H](CO)NC(=O)[C@H](NC(=O)[C@H](CC(C)C)NC(=O)[C@H](CO)NC(=O)[C@H]1CCCN1C(=O)/C(=C/C)NC(=O)CC(O)CCCCC)C(C)C)C(C)C)C(C)C)C(C)C)C(=O)N[C@H]1C(=O)N[C@@H](C(C)C)C(=O)N[C@@H](CCO)C(=O)N[C@H](CCN)C(=O)N[C@@H](CCCCN)C(=O)O[C@@H]1C (some centres not stated) [TOLAASIN B] | >5.12 | >5.12 | >5.12 | 2.56 | 1.28 | 2.56
3 | C/C=C(\NC(=O)[C@H](NC(=O)[C@H](CC(C)C)NC(=O)[C@@H](CCC(N)=O)NC(=O)[C@@H](NC(=O)[C@H](NC(=O)[C@@H](CC(C)C)NC(=O)[C@@H](CO)NC(=O)[C@H](NC(=O)[C@H](CC(C)C)NC(=O)[C@H](CO)NC(=O)[C@H]1CCCN1C(=O)/C(=C/C)NC(=O)CC(O)CCCCC)C(C)C)C(C)C)C(C)C)C(C)C)C(=O)N[C@@H](C(=O)N[C@H](C(=O)N[C@@H](CCO)C(=O)N[C@H](CCN)C(=O)N[C@@H](CCCCN)C(=O)O)[C@@H](C)CC)[C@@H](C)O (some centres not stated) [TOLAASIN C] | >5.12 | >5.12 | >5.12 | 5.12 | >5.12 | >5.12
4 | C/C=C(\NC(=O)[C@H](NC(=O)[C@H](CC(C)C)NC(=O)[C@@H](CCC(N)=O)NC(=O)[C@@H](NC(=O)[C@H](NC(=O)[C@@H](CC(C)C)NC(=O)[C@@H](CO)NC(=O)[C@H](NC(=O)[C@H](CC(C)C)NC(=O)[C@H](CO)NC(=O)[C@H]1CCCN1C(=O)/C(=C/C)NC(=O)CC(O)CCCCC)C(C)C)C(C)C)C(C)C)C(C)C)C(=O)N[C@H]1C(=O)N[C@@H](CC(C)C)C(=O)N[C@@H](CCO)C(=O)N[C@H](CCN)C(=O)N[C@@H](CCCCN)C(=O)O[C@@H]1C (some centres not stated) [TOLAASIN D] | >5.12 | 2.56 | >5.12 | 0.16 | 0.16 | 0.16
5 | C/C=C(\NC(=O)[C@H](NC(=O)[C@H](CC(C)C)NC(=O)[C@@H](CCC(N)=O)NC(=O)[C@@H](NC(=O)[C@H](NC(=O)[C@@H](CC(C)C)NC(=O)[C@@H](CO)NC(=O)[C@H](NC(=O)[C@H](CC(C)C)NC(=O)[C@H](CO)NC(=O)[C@H]1CCCN1C(=O)/C(=C/C)NC(=O)CC(O)CCCCC)C(C)C)C(C)C)C(C)C)C(C)C)C(=O)N[C@H]1C(=O)N[C@@H](CC(C)C)C(=O)NCC(=O)N[C@H](CCN)C(=O)N[C@@H](CCCCN)C(=O)O[C@@H]1C (some centres not stated) [TOLAASIN E] | >5.12 | >5.12 | >5.12 | 5.12 | 2.56 | 2.56
6 | C/C=C(\NC(=O)[C@H](NC(=O)[C@H](CC(C)C)NC(=O)[C@@H](CCC(N)=O)NC(=O)[C@@H](NC(=O)[C@H](NC(=O)[C@@H](CC(C)C)NC(=O)[C@@H](CO)NC(=O)[C@H](NC(=O)[C@H](CC(C)C)NC(=O)[C@H](CO)NC(=O)[C@H]1CCCN1C(=O)/C(=C/C)NC(=O)CC(O)CCCCC)C(C)C)C(C)C)C(C)C)C(C)C)C(=O)N[C@H]1C(=O)N[C@@H]([C@@H](C)CC)C(=O)NCC(=O)N[C@H](CCN)C(=O)N[C@@H](CCCCN)C(=O)O[C@@H]1C (some centres not stated) [TOLAASIN II] | >5.12 | 5.12 | >5.12 | 0.64 | 0.64 | 0.64
7 | C/C=C(\NC(=O)[C@H](NC(=O)[C@H](CC(C)C)NC(=O)[C@@H](CCC(N)=O)NC(=O)[C@@H](NC(=O)[C@H](NC(=O)[C@@H](CC(C)C)NC(=O)[C@@H](CO)NC(=O)[C@H](NC(=O)[C@H](CC(C)C)NC(=O)[C@H](CO)NC(=O)[C@H]1CCCN1C(=O)/C(=C/C)NC(=O)CC(O)CCCCC)C(C)C)C(C)C)C(C)C)C(C)C)C(=O)N[C@H]1C(=O)N[C@@H]([C@@H](C)CC)C(=O)N[C@@H](CCO)C(=O)N[C@H](CCN)C(=O)N[C@@H](CCCCN)C(=O)O[C@@H]1C (some centres not stated) [TOLAASIN I] | >5.12 | 2.56 | >5.12 | 0.32 | 0.32 | 0.32
